ChEMBL document CHEMBL1141292, “Sesquiterpenoids and artificial 19-oxygenated steroids from the formosan soft coral Nephthea erecta” (2007)
Values after ≈ are worked out from the molar mass of the structure shown.

Assays:
[1] = tested on: HT-29; test: Cytotoxicity against human HT29 cells by MTT assay; type: functional; settings: read-out: ED50 (the source's name)
Method in brief: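 HT-29 human colon adenocarcinoma cells; viability read by MTT assay, following a previously described procedure.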

[2] = tested on: P388; test: Cytotoxicity against mouse P388 cells by MTT assay; type: functional; settings: read-out: ED50 (the source's name)
Method in brief: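 P-388 mouse lymphocytic leukemia cells; viability read by MTT assay, following a previously described procedure.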

| SMILES | EC50 [1] [µg/mL] | EC50 [2] [µg/mL] |
| --- | --- | --- |
| C[C@H]1CCC[C@@]2(C)C[C@H]3OO[C@@]12C=C3C(C)(C)O | > 10 | > 10 |
| C=C(C)[C@@]1(OO)CC[C@]2(C)[C@H]3CC[C@@H](C)[C@H]3[C@@H]21 | 0.5 (≈ 2.12 µM) | 0.3 (≈ 1.27 µM) |
| C=C(C)[C@H]1[C@@H]2[C@H](C)CC[C@@H]2[C@@]2(C)CC[C@@H]12 | 3.2 (≈ 15.7 µM) | 2.8 (≈ 13.7 µM) |
| C=C(CC[C@@H](C)[C@H]1CC[C@H]2[C@@H]3C=CC4=CC=CC[C@]4(CO)[C@H]3CC[C@]12C)C(C)C | > 10 | > 10 |
| C[C@@H]1CC[C@@H](C(C)(C)O)C[C@]2(C)C1=C[C@H]1O[C@H]12 (relative stereo) | > 10 | > 10 |
| C=C(CC[C@@H](C)[C@H]1CC[C@H]2[C@@H]3C=CC4=C[C@@H]5OC[C@@]4(C[C@@H]5O)[C@H]3CC[C@]12C)C(C)C | > 10 | > 10 |
| C=C(C)[C@@]1(O)CC[C@]2(C)[C@H]3CC[C@@H](C)[C@H]3[C@@H]21 | > 10 | > 10 |
| C[C@H]1CCC[C@@]2(C)C[C@H]3OO[C@@]12C=C3C(C)(C)OO | 0.4 (≈ 1.49 µM) | 0.2 (≈ 0.745 µM) |
| C=C(CC[C@@H](C)[C@H]1CC[C@H]2[C@@H]3C[C@H]4OC[C@@]5(CC[C@H](O)C[C@]45O)[C@H]3CC[C@]12C)C(C)C | > 10 | > 10 |
